Columns and labels:
K562 = experiment: Cytotoxicity against human K562 cells assessed as inhibition of cell growth incubated for 72 hrs by MTS assay; format: functional, cell-based; conditions: K562, 72 h
Procedure, shortened: (§1)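 MTS assay on eight human cancer lines and two non-tumour fibroblast lines. IC50 is the concentration that inhibits cell growth by 50 %. SD typically up to 15 % of the mean.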

[1] = Cytotoxicity against human BJ cells assessed as inhibition of cell growth incubated for 72 hrs by MTS assay; format: toxicity, cell-based; procedure, shortened: as §1
HCT-116 = experiment: Cytotoxicity against human HCT-116 cells assessed as inhibition of cell growth incubated for 72 hrs by MTS assay; format: functional, cell-based; conditions: HCT-116, 72 h; procedure, shortened: as §1
A549 = experiment: Cytotoxicity against human A549 cells assessed as inhibition of cell growth incubated for 72 hrs by MTS assay; format: functional, cell-based; conditions: A549, 72 h; procedure, shortened: as §1
[2] = Cytotoxicity against human MRC5 cells assessed as inhibition of cell growth incubated for 72 hrs by MTS assay; format: toxicity, cell-based; procedure, shortened: as §1
HCT 116 TP53(-/-) = experiment: Cytotoxicity against human HCT116-p53-null cells assessed as inhibition of cell growth incubated for 72 hrs by MTS assay; format: functional, cell-based; procedure, shortened: as §1
U2OS = experiment: Cytotoxicity against human U2OS cells assessed as inhibition of cell growth incubated for 72 hrs by MTS assay; format: functional, cell-based; procedure, shortened: as §1
[3] = Cytotoxicity against human K562-Tax cells assessed as inhibition of cell growth incubated for 72 hrs by MTS assay; format: functional, cell-based; procedure, shortened: as §1
CEM-DNR = experiment: Cytotoxicity against human CEM-DNR cells assessed as inhibition of cell growth incubated for 72 hrs by MTS assay; format: functional, cell-based; procedure, shortened: as §1
CCRF-CEM = experiment: Cytotoxicity against human CCRF-CEM cells assessed as inhibition of cell growth incubated for 72 hrs by MTS assay; format: functional, cell-based; procedure, shortened: as §1

Structure (SMILES) | IC50 (K562) | IC50 at 72 h [1] | IC50 (HCT-116) | IC50 (A549) | IC50 at 72 h [2] | IC50 (HCT 116 TP53(-/-)) | IC50 (U2OS) | IC50 [3] | IC50 (CEM-DNR) | IC50 (CCRF-CEM)
CC1(C)[C@@H](O)CC[C@]2(C)[C@H]3CC[C@@H]4[C@H]5[C@H](c6ccc7c(c6)C(=O)N(c6ccc(C#N)cc6)C7=O)CC[C@]5(C(=O)O)CC[C@@]4(C)[C@]3(C)CC[C@@H]12 | > 50 µM | > 50 µM | > 50 µM | > 50 µM | > 50 µM | > 50 µM | > 50 µM | 12.7 µM | 27.3 µM | 19.8 µM
COC(=O)c1ccc([C@@H]2CC[C@]3(C(=O)O)CC[C@]4(C)[C@H](CC[C@@H]5[C@@]6(C)CC[C@H](O)C(C)(C)[C@@H]6CC[C@]54C)[C@@H]23)cc1C(=O)OC | 13.8 µM | 31.1 µM | 16.6 µM | 11.1 µM | 25.3 µM | 16.2 µM | 19.6 µM | 11.5 µM | 11.5 µM | 14.1 µM
CC(=O)Nc1ccc(N2C(=O)c3cc([C@@H]4CC[C@]5(C(=O)O)CC[C@]6(C)[C@H](CC[C@@H]7[C@@]8(C)CC[C@H](OC(C)=O)C(C)(C)[C@@H]8CC[C@]76C)[C@@H]45)cc(-c4ccccc4)c3C2=O)cc1 | 27.9 µM | > 50 µM | 16.8 µM | 34.6 µM | 33.7 µM | 28.4 µM | 18.8 µM | > 50 µM | > 50 µM | 8.08 µM
CC1(C)[C@@H](O)CC[C@]2(C)[C@H]3CC[C@@H]4[C@H]5[C@H](c6ccc(C(=O)O)c(C(=O)O)c6)CC[C@]5(C(=O)O)CC[C@@]4(C)[C@]3(C)CC[C@@H]12 | > 50 µM | > 50 µM | > 50 µM | > 50 µM | > 50 µM | > 50 µM | > 50 µM | > 50 µM | > 50 µM | > 50 µM
COc1ccc(N2C(=O)c3ccc([C@@H]4CC[C@]5(C(=O)O)CC[C@]6(C)[C@H](CC[C@@H]7[C@@]8(C)CC[C@H](O)C(C)(C)[C@@H]8CC[C@]76C)[C@@H]45)cc3C2=O)cc1 | > 50 µM | > 50 µM | > 50 µM | 28.1 µM | > 50 µM | > 50 µM | 27.5 µM | 5.35 µM | 9.85 µM | 11.1 µM
CC1(C)[C@@H](O)CC[C@]2(C)[C@H]3CC[C@@H]4[C@H]5[C@H](c6ccc7c(c6)C(=O)NC7=O)CC[C@]5(C(=O)O)CC[C@@]4(C)[C@]3(C)CC[C@@H]12 | 35.3 µM | > 50 µM | 31.1 µM | 26.6 µM | > 50 µM | 34.9 µM | 38.5 µM | 17.3 µM | 20.7 µM | 26.3 µM
Cc1cc([C@@H]2CC[C@]3(C(=O)O)CC[C@]4(C)[C@H](CC[C@@H]5[C@@]6(C)CC[C@H](O)C(C)(C)[C@@H]6CC[C@]54C)[C@@H]23)cc2c1C(=O)NC2=O | > 50 µM | > 50 µM | 25.9 µM | > 50 µM | 34.3 µM | 27.2 µM | 24.8 µM | 7.2 µM | 8.76 µM | 7.97 µM
COc1ccc(N2C(=O)c3cc([C@@H]4CC[C@]5(C(=O)O)CC[C@]6(C)[C@H](CC[C@@H]7[C@@]8(C)CC[C@H](O)C(C)(C)[C@@H]8CC[C@]76C)[C@@H]45)cc(-c4ccccc4)c3C2=O)cc1 | > 50 µM | > 50 µM | > 50 µM | > 50 µM | > 50 µM | > 50 µM | > 50 µM | 27.9 µM | > 50 µM | 13.6 µM
COc1ccc(N2C(=O)c3ccc([C@@H]4CC[C@]5(COC(C)=O)CC[C@]6(C)[C@H](CC[C@@H]7[C@@]8(C)CC[C@H](OC(C)=O)C(C)(C)[C@@H]8CC[C@]76C)[C@@H]45)cc3C2=O)cc1 | > 50 µM | > 50 µM | > 50 µM | > 50 µM | > 50 µM | > 50 µM | > 50 µM | > 50 µM | > 50 µM | > 50 µM
CC(=O)O[C@H]1CC[C@]2(C)[C@H]3CC[C@@H]4[C@H]5[C@H](c6ccc7c(c6)C(=O)NC7=O)CC[C@]5(CO)CC[C@@]4(C)[C@]3(C)CC[C@H]2C1(C)C | 36 µM | > 50 µM | 19.7 µM | > 50 µM | 28.5 µM | 21.8 µM | 34.5 µM | 7.43 µM | 9.21 µM | 14 µM
CC1(C)[C@@H](O)CC[C@]2(C)[C@H]3CC[C@@H]4[C@H]5[C@H](c6cc7c(c(-c8ccccc8)c6)C(=O)NC7=O)CC[C@]5(C(=O)O)CC[C@@]4(C)[C@]3(C)CC[C@@H]12 | 7.58 µM | 34.5 µM | 7.22 µM | 6.39 µM | 32.4 µM | 7.43 µM | 9.82 µM | 10.4 µM | 9.65 µM | 7.18 µM
CC(=O)Nc1ccc(N2C(=O)c3ccc([C@@H]4CC[C@]5(C(=O)O)CC[C@]6(C)[C@H](CC[C@@H]7[C@@]8(C)CC[C@H](OC(C)=O)C(C)(C)[C@@H]8CC[C@]76C)[C@@H]45)cc3C2=O)cc1 | 27.1 µM | 31.2 µM | 24.4 µM | 27.1 µM | 19.8 µM | 29.6 µM | 24.3 µM | 18.2 µM | 20.8 µM | 16.5 µM
CC(=O)OC[C@]12CC[C@@H](c3cc4c(c(-c5ccccc5)c3)C(=O)NC4=O)[C@@H]1[C@H]1CC[C@@H]3[C@@]4(C)CC[C@H](OC(C)=O)C(C)(C)[C@@H]4CC[C@@]3(C)[C@]1(C)CC2 | > 50 µM | > 50 µM | > 50 µM | > 50 µM | > 50 µM | > 50 µM | > 50 µM | > 50 µM | > 50 µM | > 50 µM
COC(=O)c1cc([C@@H]2CC[C@]3(C(=O)O)CC[C@]4(C)[C@H](CC[C@@H]5[C@@]6(C)CC[C@H](O)C(C)(C)[C@@H]6CC[C@]54C)[C@@H]23)cc(C)c1C(=O)OC | 12.1 µM | 33 µM | 16.3 µM | 10.4 µM | 32.4 µM | 16.1 µM | 19 µM | 7.21 µM | 6.78 µM | 14 µM
CC(=O)O[C@H]1CC[C@]2(C)[C@H]3CC[C@@H]4[C@H]5[C@H](c6ccc7c(c6)C(=O)N(c6cc[nH]n6)C7=O)CC[C@]5(C(=O)O)CC[C@@]4(C)[C@]3(C)CC[C@H]2C1(C)C | 29.4 µM | 30 µM | 24 µM | 27.1 µM | 28.3 µM | 30.1 µM | 26.2 µM | 21.1 µM | 25.4 µM | 18.7 µM
CC1(C)[C@@H](O)CC[C@]2(C)[C@H]3CC[C@@H]4[C@H]5[C@H](c6ccc(C#N)c(C#N)c6)CC[C@]5(C(=O)O)CC[C@@]4(C)[C@]3(C)CC[C@@H]12 | 30 µM | 35.5 µM | 23.7 µM | 19.9 µM | 25.3 µM | 31.8 µM | 20 µM | 5.08 µM | 5.23 µM | 5.9 µM
COC(=O)c1cc([C@@H]2CC[C@]3(C(=O)O)CC[C@]4(C)[C@H](CC[C@@H]5[C@@]6(C)CC[C@H](O)C(C)(C)[C@@H]6CC[C@]54C)[C@@H]23)cc(-c2ccccc2)c1C(=O)OC | 6.12 µM | 36.3 µM | 5.46 µM | 4.44 µM | 30.2 µM | 6.17 µM | 9.94 µM | 4.36 µM | 4.85 µM | 6.3 µM
CC1(C)[C@@H](O)CC[C@]2(C)[C@H]3CC[C@@H]4[C@H]5[C@H](c6ccc7c(c6)C(=O)N(c6ccccc6)C7=O)CC[C@]5(C(=O)O)CC[C@@]4(C)[C@]3(C)CC[C@@H]12 | > 50 µM | > 50 µM | 31.1 µM | 34.2 µM | 31 µM | 37.8 µM | 24.9 µM | 14.3 µM | 19.9 µM | 7.93 µM
CC(=O)O[C@H]1CC[C@]2(C)[C@H]3CC[C@@H]4[C@H]5[C@H](c6cc7c(c(-c8ccccc8)c6)C(=O)NC7=O)CC[C@]5(CO)CC[C@@]4(C)[C@]3(C)CC[C@H]2C1(C)C | > 50 µM | > 50 µM | > 50 µM | > 50 µM | > 50 µM | > 50 µM | > 50 µM | > 50 µM | > 50 µM | > 50 µM

— ChEMBL document CHEMBL6078712, “Triterpenoid phthalimides as selective anti-cancer agents targeting mitochondrial apoptosis” (Eur J Med Chem, 2025)
